Tested on: U2OS
Test: Multiplex assay against U2OS
Type: toxicity, cell-based
Conditions: human
How it was run: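 Tubulin, mitochondrial-mass and membrane-permeability phenotypes are per cents of healthy-nucleus cells. Cells were gated by CellPathfinder machine learning into Hoechst high-intensity objects or normal cells, normal cells into healthy, pyknosed or fragmented nuclei, and pyknosed cells into mitotic or apoptotic. Before that, live cells stained at seeding with Hoechst33342, BioTracker Green Microtubule Cytoskeleton Dye, MitoTracker Red and Annexin V Alexa Fluor 680 were imaged on a CQ1 microscope at 37°C and 5% CO2 after compound addition.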

[1] = 12 h, 1 µM, compound concentration 1 uM, replicate 1
[2] = 12 h, 1 µM, compound concentration 1 uM, replicate 2
[3] = 12 h, 10 µM, compound concentration 10 uM, replicate 1
[4] = 12 h, 10 µM, compound concentration 10 uM, replicate 2
[5] = 24 h, 1 µM, compound concentration 1 uM, replicate 1
[6] = 24 h, 1 µM, compound concentration 1 uM, replicate 2
[7] = 24 h, 10 µM, compound concentration 10 uM, replicate 1
[8] = 24 h, 10 µM, compound concentration 10 uM, replicate 2
[9] = 48 h, 1 µM, compound concentration 1 uM, replicate 1
[10] = 48 h, 1 µM, compound concentration 1 uM, replicate 2
[11] = 48 h, 10 µM, compound concentration 10 uM, replicate 1
[12] = 48 h, 10 µM, compound concentration 10 uM, replicate 2

Cc1cc(C)cc(-c2cnc3cc(Cl)c(-c4cccc(O)c4)cc3c2OCCCN)c1
Population Apoptotic (%) [1]: 36%
Population Fragmented Nuclei (%) [1]: 11%
Population Healthy Nuclei (%) [1]: 75%
Population Hoechst High Intensity Objects (%) [1]: 6%
Population Membrane Permeable-Phenotype (%) [1]: 5%
Population Mitochondria Different-Phenotype (%) [1]: 76%
Population Mitotic Cells (%) [1]: 64%
Population Normal (%) [1]: 93%
Population Pyknosed Nuclei (%) [1]: 12%
Population Tubulin-Different-Phenotype (%) [1]: 88%
Total Cell Count [1]: 132
Population Apoptotic (%) [2]: 44%
Population Healthy Nuclei (%) [2]: 72%
Population Hoechst High Intensity Objects (%) [2]: 10%
Population Membrane Permeable-Phenotype (%) [2]: 2%
Population Mitochondria Different-Phenotype (%) [2]: 82%
Population Mitotic Cells (%) [2]: 55%
Population Normal (%) [2]: 90%
Population Pyknosed Nuclei (%) [2]: 16%
Population Tubulin-Different-Phenotype (%) [2]: 56%
Total Cell Count [2]: 68
Population Apoptotic (%) [3]: 90%
Population Fragmented Nuclei (%) [3]: 33%
Population Healthy Nuclei (%) [3]: 1%
Population Hoechst High Intensity Objects (%) [3]: 14%
Population Membrane Permeable-Phenotype (%) [3]: 50%
Population Mitochondria Different-Phenotype (%) [3]: 50%
Population Mitotic Cells (%) [3]: 9%
Population Normal (%) [3]: 85%
Population Pyknosed Nuclei (%) [3]: 64%
Population Tubulin-Different-Phenotype (%) [3]: 50%
Total Cell Count [3]: 207
Population Apoptotic (%) [4]: 70%
Population Fragmented Nuclei (%) [4]: 16%
Population Healthy Nuclei (%) [4]: 32%
Population Hoechst High Intensity Objects (%) [4]: 8%
Population Membrane Permeable-Phenotype (%) [4]: 90%
Population Mitochondria Different-Phenotype (%) [4]: 95%
Population Mitotic Cells (%) [4]: 29%
Population Normal (%) [4]: 91%
Population Pyknosed Nuclei (%) [4]: 50%
Population Tubulin-Different-Phenotype (%) [4]: 100%
Total Cell Count [4]: 60
Population Apoptotic (%) [5]: 35%
Population Fragmented Nuclei (%) [5]: 7%
Population Healthy Nuclei (%) [5]: 77%
Population Hoechst High Intensity Objects (%) [5]: 5%
Population Membrane Permeable-Phenotype (%) [5]: 6%
Population Mitochondria Different-Phenotype (%) [5]: 75%
Population Mitotic Cells (%) [5]: 64%
Population Normal (%) [5]: 94%
Population Pyknosed Nuclei (%) [5]: 14%
Population Tubulin-Different-Phenotype (%) [5]: 68%
Total Cell Count [5]: 131
Population Apoptotic (%) [6]: 62%
Population Fragmented Nuclei (%) [6]: 11%
Population Healthy Nuclei (%) [6]: 75%
Population Hoechst High Intensity Objects (%) [6]: 3%
Population Membrane Permeable-Phenotype (%) [6]: 2%
Population Mitochondria Different-Phenotype (%) [6]: 78%
Population Mitotic Cells (%) [6]: 37%
Population Normal (%) [6]: 96%
Population Pyknosed Nuclei (%) [6]: 13%
Population Tubulin-Different-Phenotype (%) [6]: 28%
Total Cell Count [6]: 66
Population Apoptotic (%) [7]: 86%
Population Fragmented Nuclei (%) [7]: 33%
Population Healthy Nuclei (%) [7]: 2%
Population Hoechst High Intensity Objects (%) [7]: 15%
Population Membrane Permeable-Phenotype (%) [7]: 66%
Population Mitochondria Different-Phenotype (%) [7]: 66%
Population Mitotic Cells (%) [7]: 13%
Population Normal (%) [7]: 84%
Population Pyknosed Nuclei (%) [7]: 63%
Population Tubulin-Different-Phenotype (%) [7]: 66%
Total Cell Count [7]: 200
Population Apoptotic (%) [8]: 93%
Population Fragmented Nuclei (%) [8]: 24%
Population Healthy Nuclei (%) [8]: 3%
Population Hoechst High Intensity Objects (%) [8]: 7%
Population Membrane Permeable-Phenotype (%) [8]: 50%
Population Mitochondria Different-Phenotype (%) [8]: 50%
Population Mitotic Cells (%) [8]: 6%
Population Normal (%) [8]: 92%
Population Pyknosed Nuclei (%) [8]: 72%
Population Tubulin-Different-Phenotype (%) [8]: 50%
Total Cell Count [8]: 63
Population Apoptotic (%) [9]: 48%
Population Fragmented Nuclei (%) [9]: 8%
Population Healthy Nuclei (%) [9]: 75%
Population Hoechst High Intensity Objects (%) [9]: 1%
Population Membrane Permeable-Phenotype (%) [9]: 3%
Population Mitochondria Different-Phenotype (%) [9]: 47%
Population Mitotic Cells (%) [9]: 51%
Population Normal (%) [9]: 98%
Population Pyknosed Nuclei (%) [9]: 15%
Population Tubulin-Different-Phenotype (%) [9]: 32%
Total Cell Count [9]: 127
Population Apoptotic (%) [10]: 54%
Population Fragmented Nuclei (%) [10]: 11%
Population Healthy Nuclei (%) [10]: 73%
Population Hoechst High Intensity Objects (%) [10]: 5%
Population Membrane Permeable-Phenotype (%) [10]: 5%
Population Mitochondria Different-Phenotype (%) [10]: 41%
Population Mitotic Cells (%) [10]: 45%
Population Normal (%) [10]: 95%
Population Pyknosed Nuclei (%) [10]: 14%
Population Tubulin-Different-Phenotype (%) [10]: 16%
Total Cell Count [10]: 73
Population Apoptotic (%) [11]: 83%
Population Fragmented Nuclei (%) [11]: 30%
Population Healthy Nuclei (%) [11]: 3%
Population Hoechst High Intensity Objects (%) [11]: 20%
Population Membrane Permeable-Phenotype (%) [11]: 75%
Population Mitochondria Different-Phenotype (%) [11]: 75%
Population Mitotic Cells (%) [11]: 16%
Population Normal (%) [11]: 79%
Population Pyknosed Nuclei (%) [11]: 65%
Population Tubulin-Different-Phenotype (%) [11]: 75%
Total Cell Count [11]: 270
Population Apoptotic (%) [12]: 96%
Population Fragmented Nuclei (%) [12]: 33%
Population Healthy Nuclei (%) [12]: 12%
Population Hoechst High Intensity Objects (%) [12]: 17%
Population Membrane Permeable-Phenotype (%) [12]: 100%
Population Mitochondria Different-Phenotype (%) [12]: 100%
Population Mitotic Cells (%) [12]: 3%
Population Normal (%) [12]: 82%
Population Pyknosed Nuclei (%) [12]: 54%
Population Tubulin-Different-Phenotype (%) [12]: 100%
Total Cell Count [12]: 80

From ChEMBL document CHEMBL4689842, “EUbOPEN Chemogenomics Library wave 1” (2021)
